# Screens from PubChem BioAssay.
# CSN inh: inhibitors of CSN-mediated cullin deneddylation, primary screen, biochemical, fluorescence polarization, uHTS. COP9 signalosome complex subunit 5 (Homo sapiens), Q92905. Purified CSN, SCF-Nedd8-OG deneddylation. inhibition, % at 12.5 µM. 360,000 compounds, 0.38% hits. AID 651999, 2013;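 active means pattern-corrected inhibition above about 35%, with an unprinted fluorescence ratio check between 0.5 and 1.5, limit read from the data, passing the limit was not always enough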;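 further: 0% = enzyme with substrate and 100% = substrate without enzyme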
#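 test system = HEK293T-derived human Csn5 enzyme | amount = 0.24 nM Csn5 enzyme, final concentration | medium = Tris/NaCl/DTT buffer, pH 7.5 | schedule = 90 min reaction at room temperature | signal = FP | evaluation = inhibition of Csn5 cleavage, % | compound dosing = single dose of 12.5 µM compound with 0.25% DMSO | probe or stimulus = 10 nM SCFSkp2-Nedd8OG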
# MBD2 DNA inh: inhibitors of MBD2 binding to methylated DNA, primary screen, biochemical, TR-FRET, DNA-binding domain, human; 370,000 compounds, 0.31% hits; Methyl-CpG-binding domain protein 2 (Homo sapiens), Q9UBB5; inhibition, % at 4.4 µM; AID 686964, 2013; MBD2 binding to methylated oligonucleotide; in the data active means inhibition above about 13%
# UHRF1 binding: UHRF1 methylated DNA binding inhibitors, primary screen, counter-screen for MBD2 inhibitor project, biochemical, TR-FRET, human UHRF1, single concentration. inhibition, % at 4.4 µM. UHRF1 binding to methylated oligo. 370,000 compounds, 0.75% hits. E3 ubiquitin-protein ligase UHRF1 (Homo sapiens), Q96T88; in the data active means inhibition above about 21%;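 further: UHRF1 SRA domain binding a hemimethylated CpG hairpin DNA probe; 0% = median of test compound wells and 100% = reference inhibitor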
# Target sequence (Q96T88 whole entry, looked up, the tested form may be a part): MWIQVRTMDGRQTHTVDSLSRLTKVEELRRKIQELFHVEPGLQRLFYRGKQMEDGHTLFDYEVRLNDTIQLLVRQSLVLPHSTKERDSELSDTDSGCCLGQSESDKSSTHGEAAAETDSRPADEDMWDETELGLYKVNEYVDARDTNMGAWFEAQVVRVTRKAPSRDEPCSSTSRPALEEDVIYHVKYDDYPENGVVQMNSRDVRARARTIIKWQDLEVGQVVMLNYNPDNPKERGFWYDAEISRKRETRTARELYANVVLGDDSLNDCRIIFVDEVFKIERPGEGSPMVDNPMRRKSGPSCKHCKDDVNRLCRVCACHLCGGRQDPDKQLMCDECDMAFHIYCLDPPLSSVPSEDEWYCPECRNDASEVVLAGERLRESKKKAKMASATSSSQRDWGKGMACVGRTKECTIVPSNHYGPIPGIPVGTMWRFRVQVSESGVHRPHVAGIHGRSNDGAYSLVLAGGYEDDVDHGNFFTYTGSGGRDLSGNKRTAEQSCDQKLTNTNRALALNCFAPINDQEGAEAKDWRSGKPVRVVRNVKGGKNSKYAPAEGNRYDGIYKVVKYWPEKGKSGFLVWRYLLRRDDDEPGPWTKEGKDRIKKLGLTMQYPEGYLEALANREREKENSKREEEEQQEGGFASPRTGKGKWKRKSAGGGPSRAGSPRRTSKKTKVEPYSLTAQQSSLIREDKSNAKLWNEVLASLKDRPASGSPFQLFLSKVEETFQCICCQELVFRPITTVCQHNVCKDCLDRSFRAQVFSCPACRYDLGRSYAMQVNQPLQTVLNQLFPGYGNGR
# ATG4B inh: ATG4B protease inhibitors, primary screen, biochemical, fluorescence, uHTS. ATG4B cleavage of LC3-PLA2, NBD-HPC fluorescence, 1 h. inhibition, % at 8.33 µM. 340,000 compounds, 0.51% hits. AID 504462, 2011; in the data active means inhibition above about 40%
# rCAG binder: binders of r(CAG) RNA repeats, primary screen, biochemical, fluorescence. r(CAG) RNA repeat, TO-PRO-1 dye displacement fluorescence. inhibition, % at 3 µM. 370,000 compounds, 1.3% hits. AID 651821, 2012;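 active means inhibition above the plate cutoff, the mean of all test compounds on that plate plus 3 SD, cut at about 35% in these data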;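 further: 0% = DMSO alone and 100% = 100 µM mitoxantrone as full dye displacement; higher means more dye released from RNA so lower well fluorescence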
# LEDGF integ inh: blockers of LEDGF/p75-dependent integrase strand transfer – biochemical, TR-FRET, high throughput, primary screen; 370,000 compounds, 0.64% hits; HIV-1 integrase (with human LEDGF/p75); TR-FRET IN-LEDGF/p75 DNA integration, Eu/Cy5; inhibition, % at 3.7 µM; AID 743269, 2014;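 active means inhibition above the screen-wide mean plus 3 SD, cut at about 13% in these data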;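 further: signal is the Cy5 over europium emission ratio at 671 and 618 nm; 0% = plate median of compound wells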
# IN multimer up: HIV-1 IN multimer formation enhancers, counter-screen for LEDGF/p75 integration inhibitor project, biochemical, TR-FRET. 2,000 compounds, 17% hits. activation, % at 7.7 µM. shares compounds with LEDGF integ inh. TR-FRET HIV-1 integrase multimerization; in the data active means activation above about 8.9%
# TRFRET interf: TR-FRET optical interference artefacts, confirmation, artefact control for LEDGF/p75-dependent integration inhibitor project, biochemical, HIV-1 IN multimerization | shares compounds with LEDGF integ inh | TR-FRET optical interference counterscreen | inhibition, % at 7.7 µM | 2,000 tested, under 10 active | AID 1053135, 2014;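 active means inhibition above the mean over all tested compounds plus 3 SD, which no compound reached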;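 further: 0% = integrase with antibodies and DMSO and 100% = antibodies without integrase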
# LEDGF integ conf: inhibitors of HIV-1 IN-LEDGF/p75 DNA integration, confirmation, biochemical, TR-FRET. 2,000 compounds, 36% hits. inhibition, % at 3.7 µM. shares compounds with LEDGF integ inh. AID 1053136, 2014. TR-FRET LEDGF/p75-dependent HIV-1 integration; in the data active means inhibition above about 14%
# Starred values were filed as active, the others as inactive; . = not tested or not shown; + = active, no number. Compounds with a hit are over-represented: about 3.1% of the library has one in this group of screens.
SMILES,CSN inh,MBD2 DNA inh,UHRF1 binding,ATG4B inh,rCAG binder,LEDGF integ inh,IN multimer up,TRFRET interf,LEDGF integ conf
CN(c1ccc(C(=O)COC(=O)C2CC2)cc1)S(C)(=O)=O,3.8,1.7,2.1,-3.3,1.6,30.6*,0.0,0.0,1.0
COc1cccc(C2C(C#N)=C(N)Oc3cc(N)ccc32)c1OC (stereo unspecified),-2.7,0.3,-8.1,-10.0,3.2,14.8*,2.6,-9.4,-9.4
CC(=O)Nc1nc2ncccn2c1-c1ccc(F)c(F)c1,.,5.4,-1.0,.,2.7,4.5,.,.,.
Cc1ccc(C2/C(=C(/O)c3ccc(Br)cc3)C(=O)C(=O)N2Cc2ccco2)o1 (stereo unspecified),2.6,-4.6,1.9,11.8,19.5,14.8*,0.5,-2.5,16.1*
C[C@@H]1CCN(C2CC2)S(=O)(=O)c2ccc(N3CC[C@H](O)C3)cc2O1,.,0.6,-2.5,.,4.5,4.0,.,.,.
C=CCN1[C@@H](CC(C)C)COc2cccc(N3CCSCC3)c2S1(=O)=O,.,-1.1,2.0,.,2.1,-0.9,.,.,.
O=C(OC12CCCN(C1)/C(=C/c1ccccc1)C2)C1CCCC1 (stereo unspecified),.,4.8,0.7,.,0.4,-1.2,.,.,.
C[C@@H]1C=C(C(=O)NCc2ccccc2)O[C@H](OCc2ccc(CO)cc2)C1,-4.4,9.0,22.1*,-9.8,-7.6,16.4*,-0.4,1.9,1.0
COC(=O)c1ccc(COc2ccccc2OC)o1,-6.2,1.5,1.8,-2.9,-2.8,-0.6,.,.,.
CC(CNc1ccccc1O)C(=O)O (stereo unspecified),2.2,-6.5,19.4,10.0,5.5,22.9*,11.0*,-39.0,-1.0
CC1CCN(c2ccc(/C=N\Nc3nncn3N)cc2[N+](=O)[O-])CC1,0.0,-6.3,3.8,-4.5,1.9,46.8*,2.2,-7.5,-15.3
CCN(CC)C(=O)C1=C(C)N(Cc2ccc(C(C)(C)C)cc2)C(=O)C(CC(=O)NC(c2ccccc2)c2ccccc2)C1 (stereo unspecified),+,-2.6,1.2,.,7.8,69.7*,1.0,-5.2,-10.1
Nc1[nH]c(C(=O)c2ccc(Br)cc2)c(-c2c(F)cccc2F)c1C(=O)NCCc1c[nH]c2ccccc12,.,0.6,-0.5,.,11.9,0.0,.,.,.
Cc1nc2ccccc2nc1OCC(=O)Nc1ccccc1,0.2,-1.1,-1.8,-3.6,-0.5,16.8*,0.8,-4.2,1.0
COC(=O)Cc1c(C)nc2nc(Cc3ccccc3)[nH]n2c1=O,15.3,-2.6,-2.4,1.8,0.6,14.1*,0.7,-3.4,3.3
O=C(CSc1nccc2ccccc12)N1CCN(c2ccccn2)CC1,1.8,-15.5,-15.9,0.9,3.5,13.8*,3.1,-15.5,-2.1
O=C(O)CSc1cc(NS(=O)(=O)c2cccc([N+](=O)[O-])c2)c2ccccc2c1O,29.8,-9.2,2.4,-12.8,26.8,16.0*,4.2,-15.1,63.0*
COC(=O)[C@]12C[C@H](CC(=O)NCCC(C)C)C(=O)N(Cc3ccc4c(c3)OCO4)C1=C[C@H](C(C)C)O[C@@H]2C1CC1,.,-6.5,-2.0,.,1.2,3.3,.,.,.
COc1cccc(NC(=O)CN(C)C(=O)Cc2ccc3c(c2)OCCO3)c1,-0.2,1.9,-1.6,2.1,-2.2,92.5*,-1.7,8.4,-1.9
CC1(C(=O)Nc2ccc3nc[nH]c3c2)CCN1C(=O)C1(c2ccccc2)CCCC1 (stereo unspecified),-2.8,-0.2,-1.7,.,0.3,24.6*,-1.7,8.6,-4.0
O=C(CSc1nnc(-c2cnccn2)n1-c1ccccc1)Nc1ccc2cn[nH]c2c1,.,4.2,-0.8,.,0.3,-1.0,.,.,.
Nc1n[nH]c(CCCO)n1,-14.2,1.4,0.2,10.3,-0.8,24.6*,-0.8,3.0,-3.9
Cc1ccc(CN2CCN(C(=O)CCN3C(=O)c4ccccc4C3=O)CC2)cc1,4.9,3.8,2.8,-7.9,-2.1,79.2*,-0.5,2.8,1.9
Cc1cc(C)cc(C(=O)OCCN(C)C2CN(Cc3cn(Cc4ccc([N+](=O)[O-])cc4)nn3)S(=O)(=O)C2)c1 (stereo unspecified),.,-0.1,6.4,.,3.4,4.9,.,.,.
COc1ccc(-c2cc(=O)c3c(O)cc(O)cc3o2)cc1,4.2,8.2,-4.5,-10.7,6.3,-0.1,.,.,.
SMILES,CSN inh,MBD2 DNA inh,UHRF1 binding,ATG4B inh,rCAG binder,LEDGF integ inh,IN multimer up,TRFRET interf,LEDGF integ conf
COc1cc(C(C(=O)NCC2CCCO2)N(C(=O)Cn2nnc3ccccc32)c2ccc(OC)c(OC)c2)ccc1O (stereo unspecified),7.5,8.7,-0.8,-2.8,-4.7,42.4*,1.4,-5.0,3.4
CCc1ccc(C=NN2CCN(Cc3ccc(C)cc3C)CC2)cc1,.,-9.5,-1.3,.,0.4,2.0,.,.,.
CCOC(=O)C1=C(c2ccccc2)N=c2sc(=Cc3cc(OC)c(OC)c(OC)c3)c(=O)n2C1c1cccs1 (stereo unspecified),1.9,4.8,3.1,.,12.5,0.3,.,.,.
CCOc1ccc(C(=O)OCC(=O)NCCCc2ccccc2)cc1,1.8,-5.6,-1.1,-5.7,-6.8,0.5,.,.,.
Cc1ccc(NCc2nnc(SCC(=O)Nc3cc(C)on3)n2C)cc1,1.9,6.2,2.2,3.7,3.5,-3.0,.,.,.
Cc1c(NS(=O)(=O)c2cc(C(=O)NCC3CCCO3)cc(Cl)c2Cl)c(=O)n(-c2ccccc2)n1C (stereo unspecified),-6.8,2.2,-0.2,0.1,2.4,-1.3,.,.,.
COP(=O)(O)[C@@H](CC(C)C)NC(=O)OCc1ccccc1,.,0.7,1.5,.,1.1,0.2,.,.,.
COc1cc2c(cc1OC)C(c1ccc(Br)cc1)NC(=O)C2 (stereo unspecified),0.0,1.2,2.3,-0.5,-3.0,-4.6,.,.,.
COc1ccc(-c2cc3ncc(C(C)=O)c(C)n3n2)cc1,4.3,0.8,0.7,-7.1,1.5,24.9*,0.0,-0.2,-0.6
CC(C)n1nnnc1C1(C)CN(S(C)(=O)=O)CC(=O)N1Cc1cccc(C(F)(F)F)c1 (stereo unspecified),.,-3.2,0.2,.,2.8,2.8,.,.,.
O=C(CCSCc1cccc(Cl)c1)NC1CCCC1,-5.2,1.5,0.6,17.0,-6.2,51.4*,3.4,-16.9,5.0
COc1cc(C2CC(=O)c3c(ccc4ccccc34)N2)ccc1O (stereo unspecified),-21.4,2.9,6.3,4.3,2.1,-5.4,.,.,.
